One data set has as its target Integrin alpha-4/beta-1 (Homo sapiens, UniProt P05556+P13612). The experiment in a line: Inhibition of [125I]VCAM-Ig binding to human integrin alpha4-beta1 (VLA-4) of Jurkat cells. In kind it is cell-based. Put shortly: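 Filtered, washed, and bound radiolabel counted by scintillation. DMSO wells set 0% inhibition; cell-free wells set 100%. IC50 from ten-point titration by four-parameter fit, run in duplicate.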

A short description of data set [1]: Oral bioavailability in rat (Sprague-Dawley) (dose 1 mg/kg i.v.). In kind it is ADME, organism-based. As to conditions: in vivo, 2 mg/kg. Put shortly: (§1)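 Sprague–Dawley rats given 1 mg/kg iv and 2 mg/kg po. Plasma half-life taken over 0–8 h.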
Data set [2] is described as follows: Plasma clearance rate in Sprague-Dawley rats. The class given is ADME, organism-based. The settings on record: rat, read-out: Clp. Put shortly:
as §1

For the next data set, the target named is T1, Integrin alpha-4/beta-7 (Homo sapiens, UniProt P13612+P26010).
T1 sequence (P13612 whole entry): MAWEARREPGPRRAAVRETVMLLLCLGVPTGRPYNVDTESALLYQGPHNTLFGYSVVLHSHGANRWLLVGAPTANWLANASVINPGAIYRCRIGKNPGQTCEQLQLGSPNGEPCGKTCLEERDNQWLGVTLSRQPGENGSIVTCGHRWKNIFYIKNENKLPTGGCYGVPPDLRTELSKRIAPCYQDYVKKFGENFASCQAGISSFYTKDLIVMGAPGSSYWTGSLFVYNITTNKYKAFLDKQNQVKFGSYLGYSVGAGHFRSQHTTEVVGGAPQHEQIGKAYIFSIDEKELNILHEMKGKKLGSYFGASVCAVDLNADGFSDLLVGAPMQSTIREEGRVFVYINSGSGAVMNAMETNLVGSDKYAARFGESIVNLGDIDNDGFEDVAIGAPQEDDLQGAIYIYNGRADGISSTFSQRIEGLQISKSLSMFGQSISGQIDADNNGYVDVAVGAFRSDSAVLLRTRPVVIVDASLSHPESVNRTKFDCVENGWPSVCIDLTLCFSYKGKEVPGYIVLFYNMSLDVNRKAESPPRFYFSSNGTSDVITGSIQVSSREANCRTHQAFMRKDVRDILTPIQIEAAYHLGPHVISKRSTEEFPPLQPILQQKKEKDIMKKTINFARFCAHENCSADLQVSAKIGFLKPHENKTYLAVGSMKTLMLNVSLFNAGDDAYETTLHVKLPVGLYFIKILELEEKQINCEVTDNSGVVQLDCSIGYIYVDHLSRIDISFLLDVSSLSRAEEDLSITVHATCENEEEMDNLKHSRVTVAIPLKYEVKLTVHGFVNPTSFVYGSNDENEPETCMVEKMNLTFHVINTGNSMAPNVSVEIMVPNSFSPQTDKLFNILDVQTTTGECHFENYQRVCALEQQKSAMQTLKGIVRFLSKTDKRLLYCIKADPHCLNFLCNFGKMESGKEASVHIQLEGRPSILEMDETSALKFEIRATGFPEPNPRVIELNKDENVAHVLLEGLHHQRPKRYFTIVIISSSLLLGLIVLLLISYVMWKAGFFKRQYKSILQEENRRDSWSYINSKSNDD
T1 sequence (P26010 whole entry): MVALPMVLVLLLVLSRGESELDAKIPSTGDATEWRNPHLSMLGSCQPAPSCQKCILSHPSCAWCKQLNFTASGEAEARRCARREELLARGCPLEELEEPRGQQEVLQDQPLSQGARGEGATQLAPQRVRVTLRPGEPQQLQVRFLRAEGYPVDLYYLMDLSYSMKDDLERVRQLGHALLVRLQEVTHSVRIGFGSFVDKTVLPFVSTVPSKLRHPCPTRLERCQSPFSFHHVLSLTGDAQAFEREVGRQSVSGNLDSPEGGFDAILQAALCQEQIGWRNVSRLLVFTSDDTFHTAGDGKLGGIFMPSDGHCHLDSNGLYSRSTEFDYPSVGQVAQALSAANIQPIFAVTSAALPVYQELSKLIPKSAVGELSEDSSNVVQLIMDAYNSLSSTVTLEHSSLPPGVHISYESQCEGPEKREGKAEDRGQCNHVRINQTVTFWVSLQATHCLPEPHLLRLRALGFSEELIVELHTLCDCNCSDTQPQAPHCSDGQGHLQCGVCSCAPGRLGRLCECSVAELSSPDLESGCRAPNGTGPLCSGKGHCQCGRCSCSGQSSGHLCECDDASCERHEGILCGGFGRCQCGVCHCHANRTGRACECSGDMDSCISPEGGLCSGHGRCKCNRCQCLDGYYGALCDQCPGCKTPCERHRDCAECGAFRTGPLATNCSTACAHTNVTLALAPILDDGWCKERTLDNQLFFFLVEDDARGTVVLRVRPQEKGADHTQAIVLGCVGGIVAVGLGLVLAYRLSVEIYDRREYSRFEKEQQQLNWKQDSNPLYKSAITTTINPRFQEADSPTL
The experiment in a line: Inhibition of [125I]MAdCAM-Ig binding to human integrin alpha4-beta7 of RPMI-8866 cells. In kind it is cell-based.

The nature of data set [3]: Plasma half-life was determined in Sprague-Dawley rats after 0-8 hr of administration. In kind it is ADME, organism-based. The settings on record: rat. Put shortly: as §1

This note sets out measurements from ChEMBL document CHEMBL1134871, “N-aryl-prolyl-dipeptides as potent antagonists of VLA-4” (Bioorg Med Chem Lett, 2002).

Sequence of Integrin alpha-4/beta-1 (P05556 whole entry, one chain of several): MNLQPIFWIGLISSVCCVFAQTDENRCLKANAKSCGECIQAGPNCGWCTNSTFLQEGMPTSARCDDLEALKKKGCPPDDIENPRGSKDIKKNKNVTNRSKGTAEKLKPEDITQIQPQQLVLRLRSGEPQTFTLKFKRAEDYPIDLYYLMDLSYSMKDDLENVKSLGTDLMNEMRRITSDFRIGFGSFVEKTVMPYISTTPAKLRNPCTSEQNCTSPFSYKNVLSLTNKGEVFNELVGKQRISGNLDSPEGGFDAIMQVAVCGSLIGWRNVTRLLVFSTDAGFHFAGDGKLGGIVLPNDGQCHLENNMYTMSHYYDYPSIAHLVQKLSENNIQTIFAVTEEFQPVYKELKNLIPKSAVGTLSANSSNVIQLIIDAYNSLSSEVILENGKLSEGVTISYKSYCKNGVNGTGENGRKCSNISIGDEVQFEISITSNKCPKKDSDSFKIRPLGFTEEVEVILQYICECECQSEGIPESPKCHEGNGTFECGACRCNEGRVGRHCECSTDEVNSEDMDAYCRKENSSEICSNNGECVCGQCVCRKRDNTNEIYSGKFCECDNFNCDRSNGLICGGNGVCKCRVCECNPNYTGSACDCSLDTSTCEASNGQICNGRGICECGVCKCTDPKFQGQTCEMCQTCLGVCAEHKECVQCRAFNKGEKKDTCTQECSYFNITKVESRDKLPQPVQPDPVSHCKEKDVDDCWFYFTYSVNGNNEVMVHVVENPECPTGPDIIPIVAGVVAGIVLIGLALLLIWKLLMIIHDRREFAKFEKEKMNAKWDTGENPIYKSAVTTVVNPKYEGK

As for `COc1cccc(OC)c1-c1ccc(CC(NC(=O)C2(S(=O)(=O)c3ccccc3)CCCC2)C(=O)O)cc1` (stereo unspecified), the IC50 (as a rule, the concentration that gives 50% inhibition) at Integrin alpha-4/beta-1 was 0.11 nM; at Integrin alpha-4/beta-7, 5 nM. Moreover, in data set [1], the bioavailability (in general, the share of a dose that reaches the circulation, judged against a reference dose that is usually intravenous) was determined as 22%. Also, the clearance in data set [2] worked out at 122 mL/min/kg.

As for `COc1cccc(OC)c1-c1ccc(C[C@H](NC(=O)[C@@H]2CCCN2c2ccccc2C#N)C(=O)O)cc1`, the half-life (commonly how long it takes for the measured level to halve) in data set [3] is 18 min. Besides, the IC50 at Integrin alpha-4/beta-1 is 0.37 nM; at Integrin alpha-4/beta-7, 3.5 nM. Moreover, the bioavailability in data set [1] is < 1%. In addition, the clearance in data set [2] was 69 mL/min/kg.

For `COc1cccc(N2CCC[C@H]2C(=O)N[C@@H](Cc2ccc(-c3c(OC)cccc3OC)cc2)C(=O)O)c1`, the half-life in data set [3] was 42 min. Also, the IC50 on Integrin alpha-4/beta-1 stood at 0.41 nM; at Integrin alpha-4/beta-7, 5.8 nM. Further, the bioavailability in data set [1] stood at 3%. Also, in data set [2], the clearance worked out at 64 mL/min/kg.

Regarding `COc1cccc(OC)c1-c1ccc(C[C@H](NC(=O)[C@@H]2CCCN2c2cc([N+](=O)[O-])cc([N+](=O)[O-])n2)C(=O)O)cc1`, the IC50 at Integrin alpha-4/beta-1 is 0.38 nM; at Integrin alpha-4/beta-7 it was 17 nM.

Consider `COc1cccc(OC)c1-c1ccc(C[C@H](NC(=O)[C@@H]2CCCN2c2ccccn2)C(=O)O)cc1`, for which the half-life in data set [3] is 18 min. Moreover, the values for the IC50 on Integrin alpha-4/beta-1 and on Integrin alpha-4/beta-7 were 1.9 nM and 18 nM, respectively. The compound also gave a bioavailability in data set [1] of 2%. In addition, the clearance in data set [2] is 29 mL/min/kg.

With `COc1cccc(OC)c1-c1ccc(C[C@H](NC(=O)[C@@H]2CCCN2c2cncnc2)C(=O)O)cc1`, the IC50 on Integrin alpha-4/beta-1 amounted to 0.73 nM; on Integrin alpha-4/beta-7 it was 18.8 nM.

As to `COc1cccc(OC)c1-c1ccc(CC(NC(=O)C2CCCN2S(=O)(=O)c2ccccc2)C(=O)O)cc1` (stereo unspecified), the half-life in data set [3] is 36 min. The figures for the IC50 at Integrin alpha-4/beta-1 and at Integrin alpha-4/beta-7 were 0.05 nM and 2.5 nM, respectively. The compound further returned a bioavailability in data set [1] of 2%. Further, the clearance in data set [2] is 127 mL/min/kg.

Take `COc1cccc(OC)c1-c1ccc(C[C@H](NC(=O)[C@@H]2CCCN2c2cccnc2)C(=O)O)cc1`: the half-life in data set [3] is 12 min. In addition, the IC50 at Integrin alpha-4/beta-1 was determined as 0.34 nM; at Integrin alpha-4/beta-7, 5.5 nM. The bioavailability in data set [1] is < 1%. The clearance in data set [2] stood at 43 mL/min/kg.

`COc1cccc(OC)c1-c1ccc(C[C@H](NC(=O)[C@@H]2CCCN2c2ccccc2)C(=O)O)cc1` gave a half-life in data set [3] of 36 min. Besides, the values for the IC50 on Integrin alpha-4/beta-1 and on Integrin alpha-4/beta-7 were 0.61 nM and 21 nM, respectively. This compound also gave a bioavailability in data set [1] of 14%. For the same compound, the clearance in data set [2] is 78 mL/min/kg.

In the case of `COc1cccc(OC)c1-c1ccc(C[C@H](NC(=O)[C@@H]2CCCN2c2cnccn2)C(=O)O)cc1`, the IC50 came out at 0.17 nM on Integrin alpha-4/beta-1 and 8.9 nM on Integrin alpha-4/beta-7.

Compound `COc1cccc(OC)c1-c1ccc(C[C@H](NC(=O)[C@@H]2CCCN2c2ccc([N+](=O)[O-])cc2)C(=O)O)cc1` had a half-life in data set [3] of 84 min. For the same compound, the IC50 at Integrin alpha-4/beta-1 was determined as 1.1 nM; at Integrin alpha-4/beta-7 it was 17.1 nM. Moreover, the bioavailability in data set [1] is < 1%. In addition, in data set [2], the clearance is > 100 mL/min/kg.

As to `COc1cccc(OC)c1-c1ccc(CC(NC(=O)C2(c3ccccc3)CCCC2)C(=O)O)cc1` (stereo unspecified), the IC50 at Integrin alpha-4/beta-1 was determined as 3.2 nM; at Integrin alpha-4/beta-7 it was 110 nM. Also, in data set [1], the bioavailability worked out at 55%. In addition, the clearance in data set [2] amounted to 22 mL/min/kg.

Regarding `COc1cccc(OC)c1-c1ccc(C[C@H](NC(=O)[C@@H]2CCCN2c2cncc3ccccc23)C(=O)O)cc1`, the IC50 was found to be 1.1 nM at Integrin alpha-4/beta-1 and 45 nM on Integrin alpha-4/beta-7.
